# Test system: HEK-293T
# Experiment: Multiplex assay against HEK293T;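 as to Population Tubulin-Different-Phenotype (%): share of the cells with healthy nuclei that show this phenotype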
# Format: toxicity, cell-based
# Details: human
# Method in brief: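 Values for tubulin, mitochondrial-mass and membrane-permeability phenotypes are per cents of cells with healthy nuclei. These cells were identified by CellPathfinder machine-learning gating of live cells that had been stained at seeding with Hoechst33342, BioTracker Green Microtubule Cytoskeleton Dye, MitoTracker Red and Annexin V Alexa Fluor 680 and imaged on a CQ1 microscope at 37°C and 5% CO2 after compound addition. The gating first set Hoechst high-intensity objects apart from normal cells, then split normal cells into healthy, pyknosed or fragmented nuclei, and pyknosed cells into mitotic or apoptotic.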
# [1] = 12 h, 1 µM, compound concentration 1 uM, replicate 1
# [2] = 12 h, 1 µM, compound concentration 1 uM, replicate 2
# [3] = 12 h, 10 µM, compound concentration 10 uM, replicate 1
# [4] = 12 h, 10 µM, compound concentration 10 uM, replicate 2
# [5] = 24 h, 1 µM, compound concentration 1 uM, replicate 1
# [6] = 24 h, 1 µM, compound concentration 1 uM, replicate 2
# [7] = 24 h, 10 µM, compound concentration 10 uM, replicate 1
# [8] = 24 h, 10 µM, compound concentration 10 uM, replicate 2
# [9] = 48 h, 1 µM, compound concentration 1 uM, replicate 1
# [10] = 48 h, 1 µM, compound concentration 1 uM, replicate 2
# [11] = 48 h, 10 µM, compound concentration 10 uM, replicate 1
# [12] = 48 h, 10 µM, compound concentration 10 uM, replicate 2
structure (smiles),measurement,setting,value
CN(C)C(=O)/C(C#N)=C/c1ccc(-c2nc3cnc4[nH]ccc4c3n2C2CCCCC2)o1,Population Apoptotic (%),[1],48%
same,Population Fragmented Nuclei (%),[1],9%
same,Population Healthy Nuclei (%),[1],42%
same,Population Hoechst High Intensity Objects (%),[1],12%
same,Population Membrane Permeable-Phenotype (%),[1],2%
same,Population Mitochondria Different-Phenotype (%),[1],68%
same,Population Mitotic Cells (%),[1],51%
same,Population Normal (%),[1],87%
same,Population Pyknosed Nuclei (%),[1],48%
same,Population Tubulin-Different-Phenotype (%),[1],44%
same,Total Cell Count,[1],283
same,Population Apoptotic (%),[2],21%
same,Population Fragmented Nuclei (%),[2],6%
same,Population Healthy Nuclei (%),[2],46%
same,Population Hoechst High Intensity Objects (%),[2],5%
same,Population Membrane Permeable-Phenotype (%),[2],5%
same,Population Mitochondria Different-Phenotype (%),[2],36%
same,Population Mitotic Cells (%),[2],78%
same,Population Normal (%),[2],94%
same,Population Pyknosed Nuclei (%),[2],46%
same,Population Tubulin-Different-Phenotype (%),[2],37%
same,Total Cell Count,[2],175
same,Population Apoptotic (%),[3],41%
same,Population Fragmented Nuclei (%),[3],24%
same,Population Healthy Nuclei (%),[3],39%
same,Population Hoechst High Intensity Objects (%),[3],37%
same,Population Membrane Permeable-Phenotype (%),[3],17%
same,Population Mitochondria Different-Phenotype (%),[3],63%
same,Population Mitotic Cells (%),[3],58%
same,Population Normal (%),[3],62%
same,Population Pyknosed Nuclei (%),[3],36%
same,Population Tubulin-Different-Phenotype (%),[3],60%
same,Total Cell Count,[3],451
same,Population Apoptotic (%),[4],32%
same,Population Fragmented Nuclei (%),[4],17%
same,Population Healthy Nuclei (%),[4],43%
same,Population Hoechst High Intensity Objects (%),[4],25%
same,Population Membrane Permeable-Phenotype (%),[4],15%
same,Population Mitochondria Different-Phenotype (%),[4],50%
same,Population Mitotic Cells (%),[4],67%
same,Population Normal (%),[4],74%
same,Population Pyknosed Nuclei (%),[4],39%
same,Population Tubulin-Different-Phenotype (%),[4],79%
same,Total Cell Count,[4],219
same,Population Apoptotic (%),[5],46%
same,Population Fragmented Nuclei (%),[5],10%
same,Population Healthy Nuclei (%),[5],45%
same,Population Hoechst High Intensity Objects (%),[5],14%
same,Population Membrane Permeable-Phenotype (%),[5],2%
same,Population Mitochondria Different-Phenotype (%),[5],60%
same,Population Mitotic Cells (%),[5],53%
same,Population Normal (%),[5],85%
same,Population Pyknosed Nuclei (%),[5],44%
same,Population Tubulin-Different-Phenotype (%),[5],40%
same,Total Cell Count,[5],316
same,Population Apoptotic (%),[6],21%
same,Population Fragmented Nuclei (%),[6],8%
same,Population Healthy Nuclei (%),[6],68%
same,Population Hoechst High Intensity Objects (%),[6],2%
same,Population Membrane Permeable-Phenotype (%),[6],10%
same,Population Mitochondria Different-Phenotype (%),[6],23%
same,Population Mitotic Cells (%),[6],78%
same,Population Normal (%),[6],97%
same,Population Pyknosed Nuclei (%),[6],22%
same,Population Tubulin-Different-Phenotype (%),[6],34%
same,Total Cell Count,[6],239
same,Population Apoptotic (%),[7],44%
same,Population Fragmented Nuclei (%),[7],25%
same,Population Healthy Nuclei (%),[7],39%
same,Population Hoechst High Intensity Objects (%),[7],41%
same,Population Membrane Permeable-Phenotype (%),[7],9%
same,Population Mitochondria Different-Phenotype (%),[7],61%
same,Population Mitotic Cells (%),[7],55%
same,Population Normal (%),[7],58%
same,Population Pyknosed Nuclei (%),[7],35%
same,Population Tubulin-Different-Phenotype (%),[7],57%
same,Total Cell Count,[7],448
same,Population Apoptotic (%),[8],34%
same,Population Fragmented Nuclei (%),[8],22%
same,Population Healthy Nuclei (%),[8],56%
same,Population Hoechst High Intensity Objects (%),[8],30%
same,Population Membrane Permeable-Phenotype (%),[8],7%
same,Population Mitochondria Different-Phenotype (%),[8],49%
same,Population Mitotic Cells (%),[8],65%
same,Population Normal (%),[8],69%
same,Population Pyknosed Nuclei (%),[8],21%
same,Population Tubulin-Different-Phenotype (%),[8],72%
same,Total Cell Count,[8],280
same,Population Apoptotic (%),[9],45%
same,Population Fragmented Nuclei (%),[9],13%
same,Population Healthy Nuclei (%),[9],49%
same,Population Hoechst High Intensity Objects (%),[9],13%
same,Population Membrane Permeable-Phenotype (%),[9],2%
same,Population Mitochondria Different-Phenotype (%),[9],21%
same,Population Mitotic Cells (%),[9],54%
same,Population Normal (%),[9],86%
same,Population Pyknosed Nuclei (%),[9],37%
same,Population Tubulin-Different-Phenotype (%),[9],30%
same,Total Cell Count,[9],381
same,Population Apoptotic (%),[10],15%
same,Population Fragmented Nuclei (%),[10],9%
same,Population Healthy Nuclei (%),[10],80%
same,Population Hoechst High Intensity Objects (%),[10],3%
same,Population Membrane Permeable-Phenotype (%),[10],8%
same,Population Mitochondria Different-Phenotype (%),[10],5%
same,Population Mitotic Cells (%),[10],84%
same,Population Normal (%),[10],96%
same,Population Pyknosed Nuclei (%),[10],10%
same,Population Tubulin-Different-Phenotype (%),[10],21%
same,Total Cell Count,[10],389
same,Population Apoptotic (%),[11],46%
same,Population Fragmented Nuclei (%),[11],26%
same,Population Healthy Nuclei (%),[11],46%
same,Population Hoechst High Intensity Objects (%),[11],34%
same,Population Membrane Permeable-Phenotype (%),[11],13%
same,Population Mitochondria Different-Phenotype (%),[11],29%
same,Population Mitotic Cells (%),[11],53%
same,Population Normal (%),[11],65%
same,Population Pyknosed Nuclei (%),[11],27%
same,Population Tubulin-Different-Phenotype (%),[11],40%
same,Total Cell Count,[11],490
same,Population Apoptotic (%),[12],35%
same,Population Fragmented Nuclei (%),[12],18%
same,Population Healthy Nuclei (%),[12],67%
same,Population Hoechst High Intensity Objects (%),[12],21%
same,Population Membrane Permeable-Phenotype (%),[12],10%
same,Population Mitochondria Different-Phenotype (%),[12],17%
same,Population Mitotic Cells (%),[12],64%
same,Population Normal (%),[12],78%
same,Population Pyknosed Nuclei (%),[12],13%
same,Population Tubulin-Different-Phenotype (%),[12],49%
same,Total Cell Count,[12],338

# Reference: ChEMBL document CHEMBL4689842, “EUbOPEN Chemogenomics Library wave 1” (2021)
